Here are results for three molecules from article PMC4980077 (The FEBS journal, 2016).

The test system of experiment [1] is PKA-Cα. Nature of the experiment: 32P phosphorylation. The conditions noted are these: PKA-Cα 20 nM, pH 7.5; n = 3. The experiment is classed as biochemical. The method, boiled down:
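Substrate was His-tagged human smAKAP (wild type, or S66D with PKA-Cα) at 10 μM. It was incubated with 20 nM recombinant kinase in 50 mM MOPS pH 7.5 containing 10 mM MgCl2, 200 μM ATP and [32P]ATP. Aliquots were quenched in 30% acetic acid at 0, 5, 10 and 15 min. Results are means ± SD of 3 independent experiments.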

For experiment [2], the system named is PKA-RIα. Nature of the experiment: Confocal colocalization with PKA-RIα in HeLa cells. The experiment is classed as cell-based. The conditions noted are these: phosphomimetic mutant + PKA-RIα-mKO2.
Experiment [3] has as its system PKA-RIβ. Description: Confocal colocalization with PKA-RIβ-mKO2 in HeLa cells. In kind it is cell-based. The following applies: for localization of PKA-RIβ on co-transfection: phosphomimetic mutant + PKA-RIβ-mKO2. Put shortly:
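HeLa cells co-expressed GFP-tagged smAKAP (wild type, S66E or S66D) with mKO2-tagged PKA-RIα or RIβ. Cells were washed in ice-cold PBS, fixed in ice-cold 4% formaldehyde in PBS, washed twice and imaged by confocal microscopy through a 63× oil objective. Stimulated cells received calyculin A plus 8-CPT-cAMP and were imaged live.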

B1: smAKAP-S66D: recombinant smAKAP with Ser66 mutated to an aspartic acid (protein, UniProt Q9BSF0 2-95, looked up, variant S66D)
Small membrane A-kinase …: GCMKSKQTFPFPTIYEGEKQHESEEPFMPEERCLPRMASPVNVKEEVKEPPGTNTVILEYAHRLDQDILCDALQQWACNNIKYHDIPYIESEGP
With B1, the “phosphorylation by PKA” value in experiment [1] is listed as “no detectable levels of phosphorylation”.

B2: smAKAP-S66D-GFP: phosphomimetic mutant GFP fusion (protein, UniProt Q9BSF0 2-95, looked up, variant S66D)
Small membrane A-kinase …: GCMKSKQTFPFPTIYEGEKQHESEEPFMPEERCLPRMASPVNVKEEVKEPPGTNTVILEYAHRLDQDILCDALQQWACNNIKYHDIPYIESEGP
modifications: GFP fusion
With B2, the “localization of PKA-RIα on co-transfection” value in experiment [2] is recorded as “predominantly resided in the cytoplasm”. Also, the “localization of PKA-RIβ on co-transfection” value in experiment [3] is on record as “predominantly resided in the cytoplasm”.

B3: smAKAP-S66E-GFP: phosphomimetic mutant GFP fusion (protein, UniProt Q9BSF0 2-95, looked up, variant S66E)
Small membrane A-kinase …: GCMKSKQTFPFPTIYEGEKQHESEEPFMPEERCLPRMASPVNVKEEVKEPPGTNTVILEYAHRLEQDILCDALQQWACNNIKYHDIPYIESEGP
modifications: GFP fusion
In the case of B3, in experiment [2], the “localization of PKA-RIα on co-transfection” value was “predominantly resided in the cytoplasm”. Besides, the “localization of PKA-RIβ on co-transfection” value in experiment [3] is “predominantly resided in the cytoplasm”. Besides, the “colocalization with PKA-RIβ-mKO2” value in experiment [3] (transfected, confocal, unstimulated) was “no colocalization occurs”.
